Data on 6 compounds can be found in ChEMBL document CHEMBL4715736, “Identification of anticancer agents based on the thieno[2,3-b]pyridine and 1H-pyrazole molecular scaffolds” (2016).

Structures are written as SMILES.

What all share (format): functional
What all share (settings): read-out: Activity

In assay [1] the test system is UACC-257. As to the kind of experiment: Growth inhibition of human UACC-257 cells assessed as cell growth at 10 uM incubated for 48 hrs by sulforhodamine B assay relative to control. The method in brief: (§1)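 Run by the NCI Developmental Therapeutics Program as part of its 60-line human tumour panel. Each compound tested at a single 10 µM dose. Growth expressed as % relative to untreated control cells (100%).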

The test system of assay [2] is HOP-62. As to the kind of experiment: Growth inhibition of human HOP-62 cells assessed as cell growth at 10 uM incubated for 48 hrs by sulforhodamine B assay relative to control. The method in brief:
(§2)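 Submitted to the NCI Developmental Therapeutics Program for the NCI60 human tumour cell line panel. First screen at a single 10 µM concentration. Read-out is growth relative to untreated control cells set at 100%.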
On the technique in general: Sulforhodamine B stains cellular protein and so reports cell mass.

Assay [3] relates to MOLT-4. As to the kind of experiment: Growth inhibition of human MOLT-4 cells assessed as cell growth at 10 uM incubated for 48 hrs by sulforhodamine B assay relative to control. In outline: as §2
Assay [4] relates to NCI-H460. As to the kind of experiment: Growth inhibition of human NCI-H460 cells assessed as cell growth at 10 uM incubated for 48 hrs by sulforhodamine B assay relative to control. The method in brief: as §2
Assay [5] has as its system SR. As to the kind of experiment: Growth inhibition of human SR cells assessed as cell growth at 10 uM incubated for 48 hrs by sulforhodamine B assay relative to control. In outline: as §1
The test system of assay [6] is KM12. As to the kind of experiment: Growth inhibition of human KM12 cells assessed as cell growth at 10 uM incubated for 48 hrs by sulforhodamine B assay relative to control. The method in brief:
as §2

Assay [7] concerns M14. As to the kind of experiment: Growth inhibition of human M14 cells assessed as cell growth at 10 uM incubated for 48 hrs by sulforhodamine B assay relative to control. In outline:
as §2

Assay [8] relates to TK-10. As to the kind of experiment: Growth inhibition of human TK-10 cells assessed as cell growth at 10 uM incubated for 48 hrs by sulforhodamine B assay relative to control. In outline: as §1
Assay [9] relates to SN12C. As to the kind of experiment: Growth inhibition of human SN12C cells assessed as cell growth at 10 uM incubated for 48 hrs by sulforhodamine B assay relative to control. In outline:
as §1

The test system of assay [10] is SNB-75. As to the kind of experiment: Growth inhibition of human SNB-75 cells assessed as cell growth at 10 uM incubated for 48 hrs by sulforhodamine B assay relative to control. In outline: as §1
The test system of assay [11] is HT-29. As to the kind of experiment: Growth inhibition of human HT-29 cells assessed as cell growth at 10 uM incubated for 48 hrs by sulforhodamine B assay relative to control. In outline: as §2
Assay [12] concerns SNB-19. As to the kind of experiment: Growth inhibition of human SNB-19 cells assessed as cell growth at 10 uM incubated for 48 hrs by sulforhodamine B assay relative to control. In outline: as §1
The subject of assay [13] is SK-MEL-2. As to the kind of experiment: Growth inhibition of human SK-MEL-2 cells assessed as cell growth at 10 uM incubated for 48 hrs by sulforhodamine B assay relative to control. In outline: as §1
Assay [14] deals with NCI-H522. As to the kind of experiment: Growth inhibition of human NCI-H522 cells assessed as cell growth at 10 uM incubated for 48 hrs by sulforhodamine B assay relative to control. In outline: as §2
In assay [15] the test system is BT-549. As to the kind of experiment: Growth inhibition of human BT-549 cells assessed as cell growth at 10 uM incubated for 48 hrs by sulforhodamine B assay relative to control. In outline:
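NCI Developmental Therapeutics Program NCI60 human tumour cell line panel, one-dose primary screen with every compound at 10 µM. Growth is expressed as % of untreated control cells (100%).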

Assay [16] relates to SK-MEL-5. As to the kind of experiment: Growth inhibition of human SK-MEL-5 cells assessed as cell growth at 10 uM incubated for 48 hrs by sulforhodamine B assay relative to control. In outline: as §1
In assay [17] the test system is A498. As to the kind of experiment: Growth inhibition of human A498 cells assessed as cell growth at 10 uM incubated for 48 hrs by sulforhodamine B assay relative to control. In outline:
(§3)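 NCI Developmental Therapeutics Program NCI60 panel. Compounds that were active in the 10 µM one-dose screen went on to dose–response testing. Growth at each concentration is expressed relative to untreated control (100%). GI50 (concentration giving 50% of maximal inhibition of proliferation) and TGI (concentration giving total growth inhibition) were derived from the curves.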

The subject of assay [18] is UO-31. As to the kind of experiment: Growth inhibition of human UO-31 cells assessed as cell growth at 10 uM incubated for 48 hrs by sulforhodamine B assay relative to control. The method in brief: as §1
For assay [19], the system named is NCI-H226. As to the kind of experiment: Growth inhibition of human NCI-H226 cells assessed as cell growth at 10 uM incubated for 48 hrs by sulforhodamine B assay relative to control. The method in brief: as §2
The subject of assay [20] is HCT-15. As to the kind of experiment: Growth inhibition of human HCT-15 cells assessed as cell growth at 10 uM incubated for 48 hrs by sulforhodamine B assay relative to control. The method in brief: as §2
Assay [21] deals with HCT-116. As to the kind of experiment: Growth inhibition of human HCT-116 cells assessed as cell growth at 10 uM incubated for 48 hrs by sulforhodamine B assay relative to control. The method in brief:
as §2

Assay [22] deals with SK-OV-3. As to the kind of experiment: Growth inhibition of human SK-OV-3 cells assessed as cell growth at 10 uM incubated for 48 hrs by sulforhodamine B assay relative to control. The method in brief: as §1
Assay [23] has as its system RXF 393. As to the kind of experiment: Growth inhibition of human RXF 393 cells assessed as cell growth at 10 uM incubated for 48 hrs by sulforhodamine B assay relative to control. In outline:
as §1

For assay [24], the system named is 786-0. As to the kind of experiment: Growth inhibition of human 786-0 cells assessed as cell growth at 10 uM incubated for 48 hrs by sulforhodamine B assay relative to control. In outline:
as §3

The test system of assay [25] is CAKI-1. As to the kind of experiment: Growth inhibition of human CAKI-1 cells assessed as cell growth at 10 uM incubated for 48 hrs by sulforhodamine B assay relative to control. In outline:
as §3

Assay [26] concerns Malme-3M. As to the kind of experiment: Growth inhibition of human Malme-3M cells assessed as cell growth at 10 uM incubated for 48 hrs by sulforhodamine B assay relative to control. The method in brief: as §2

As to `Cc1cccc(NC(=O)c2sc3nc4c(cc3c2N)CN(Cc2ccccc2)CC4)c1`, the growth at 10 µM came to 89.8% in assay [1]; 110% in [2]; 103% in assay [3]; 98.6% in assay [4]; 95% in assay [5]; 96.4% in assay [6]. For the same compound, the growth at 10 µM in assay [7] was 106%; in assay [8], 114%; in [9], 107%; in assay [10], 101%; in assay [11] it was 100%; in [12] it was 110%. Also, the growth at 10 µM in assay [13] worked out at 129%; in assay [14], 114%; in [15] it was 79%; in assay [16], 103%; in [17] it was 85.1%; in assay [18], 98.4%. Moreover, the growth at 10 µM in assay [19] was 100%; in assay [20] it was 97.5%; in [21], 92.6%; in assay [22], 105%; in [23], 103%; in assay [24], 91.5%.

On to `CC1(C)CCc2cc(-c3ccn(S(=O)(=O)c4ccc(C(C)(C)C)cc4)n3)ccc2O1`, for which the growth at 10 µM in assay [1] turned out to be 63%; in [2], 120%; in assay [3], 98.5%; in assay [4] it was 82.9%; in assay [5], 77.8%; in [6] it was 90.5%. Further, the growth at 10 µM amounted to 91.3% in [7]; 84.3% in assay [8]; 87.7% in assay [9]; 100% in assay [10]; 88.2% in assay [12]; 58.2% in assay [13]. The growth at 10 µM in [14] was 66.5%; in assay [16], 78%; in assay [17], 68.4%; in assay [18], 84.8%; in assay [19] it was 70.5%; in [20] it was 87%. Besides, the growth at 10 µM was determined as 68.9% in [25], 73.1% in assay [21], 79.9% in assay [24] and 105% in [26].

For `CC(C)N1CCc2nc3sc(C(=O)Nc4ccccc4)c(N)c3cc2C1`, the growth at 10 µM was found to be 95.1% in [1]; 94.1% in [2]; 106% in assay [3]; 99.6% in assay [4]; 86.6% in [5]; 101% in [6]. For the same compound, the growth at 10 µM in assay [7] was found to be 108%; in assay [8], 127%; in [9], 106%; in assay [10], 69.1%; in assay [11], 103%; in assay [12] it was 105%. The growth at 10 µM in [13] was 114%; in [14], 104%; in [15] it was 106%; in assay [16], 95%; in assay [17], 67.5%; in assay [18], 87.8%. For the same compound, the growth at 10 µM in [19] came to 94.8%; in assay [20], 101%; in [21] it was 102%; in assay [22] it was 113%; in assay [23], 102%; in assay [24] it was 108%.

For `COc1ccc(S(=O)(=O)n2ccc(-c3ccc4c(c3)CCC(C)(C)O4)n2)cc1OC`, the growth at 10 µM in [1] came to 57.1%; in assay [2], 112%; in assay [3] it was 63.8%; in assay [4], 69.6%; in assay [5], 60.2%; in assay [6] it was 71.4%. Besides, the growth at 10 µM in assay [7] stood at 81.9%; in assay [8] it was 72.1%; in [9], 83.1%; in assay [10], 84.6%; in assay [12], 87.4%; in assay [13], 56.1%. Moreover, the growth at 10 µM was found to be 65.8% in assay [14]; 28.2% in assay [16]; 52.8% in [17]; 68.5% in assay [18]; 59% in assay [19]; 71.9% in assay [20]. For the same compound, the growth at 10 µM in assay [25] is 58.3%; in assay [21] it was 61.5%; in assay [23] it was 75.1%; in assay [24] it was 79.4%; in assay [26], 114%.

With `CC1(C)CCc2cc(-c3ccn(S(=O)(=O)c4ccc(Cl)cc4Cl)n3)ccc2O1`, the growth at 10 µM in assay [1] was 97.1%; in [2], 105%; in assay [3], 84.8%; in [4] it was 95.6%; in assay [5] it was 77.9%; in assay [6], 92.9%. The growth at 10 µM stood at 85.9% in [7]; 68.7% in assay [8]; 89.6% in [9]; 97.4% in assay [10]; 87.2% in [12]; 79.7% in [13]. Further, the growth at 10 µM in assay [14] is 60.4%; in assay [16], 97.3%; in [17], 68.9%; in assay [18] it was 73.3%; in assay [19], 87%; in [20], 91%. The growth at 10 µM turned out to be 83.8% in [25], 73.6% in assay [21], 79% in assay [24] and 85.1% in assay [26].

On to `CC(=O)c1ccc2c(N)c(C(=O)Nc3ccccc3)sc2n1`, for which the growth at 10 µM in assay [1] was 102%; in assay [2], 102%; in assay [3], 107%; in [4], 101%; in [5], 86.5%; in [6], 110%. Moreover, the growth at 10 µM in assay [7] is 109%; in assay [8] it was 108%; in assay [9] it was 110%; in assay [10] it was 99.5%; in assay [11] it was 97.2%; in assay [12], 105%. Also, the growth at 10 µM in assay [13] amounted to 107%; in assay [14], 103%; in assay [15], 108%; in assay [16] it was 98.5%; in [17], 70.3%; in [18] it was 103%. The growth at 10 µM came to 93.4% in assay [19]; 96.7% in assay [20]; 108% in assay [21]; 106% in [22]; 100% in [23]; 97.9% in assay [24].
